Assay results from ChEMBL document CHEMBL4145654, “Structure-Based Discovery of CF53 as a Potent and Orally Bioavailable Bromodomain and Extra-Terminal (BET) Bromodomain Inhibitor” (J Med Chem, 2018).

Columns and labels:
[1] = biological target: Transcription initiation factor TFIID subunit 1 (Homo sapiens, UniProt P21675); test: Binding affinity to human TAF1 bromodomain 2 (D1521 to D1656 residues) expressed in bacterial expression system by BROMOScan assay
[2] = species: Homo sapiens; test: Selectivity index, ratio of Kd for human CREBBP (R1081 to G1197 residues) to Kd for human BRD3 bromodomain 1 (P24 to E144 residues)
[3] = Apparent volume of distribution in Balb/c mouse at 5 mg/kg, iv by LC-MS/MS analysis; assay type: ADME, organism-based; settings: in vivo, read-out: Vz
Method in brief: (§1)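 Balb/c mice dosed iv at 5.0 mg/kg or po at 25 mg/kg, compound in vehicle of 20% (v/v) PCP and 70% (v/v) PBS. Serial blood samples taken at 0, 5, 15, 30 min and 1, 2, 4, 6, 8, 24 h. Plasma obtained by centrifugation and stored at −80 °C. Analysis by LC-MS/MS, positive-ion MRM. Parameters from noncompartmental analysis.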

[4] = biological target: Bromodomain adjacent to zinc finger domain protein 2B (Homo sapiens, UniProt Q9UIF8); test: Binding affinity to human BAZ2B (S2054 to S2168 residues) expressed in bacterial expression system by BROMOScan assay
[5] = species: Homo sapiens; test: Selectivity index, ratio of Kd for human CREBBP (R1081 to G1197 residues) to Kd for human BRDT bromodomain 1 (N21 to E137 residues)
[6] = biological target: E3 ubiquitin-protein ligase TRIM33 (Homo sapiens, UniProt Q9UPN9); test: Binding affinity to human TRIM33-phd-bromo (D882 to A1087 residues) expressed in bacterial expression system by BROMOscan assay
[7] = species: Homo sapiens; test: Selectivity index, ratio of Kd for human CECR2 (P423 to D543 residues) to Kd for human BRD3 bromodomain 2 (G306 to P416 residues)
[8] = species: Homo sapiens; test: Selectivity index, ratio of Kd for human CECR2 (P423 to D543 residues) to Kd for human BRD2 bromodomain 1 (K71 to N194 residues)
[9] = species: Homo sapiens; test: Selectivity index, ratio of Kd for human CECR2 (P423 to D543 residues) to Kd for human BRD4 bromodomain 2 (K333 to E460 residues)
[10] = biological target: Transcription initiation factor TFIID subunit 1-like (Homo sapiens, UniProt Q8IZX4); test: Binding affinity to human TAF1L bromodomain 2 (Q1523 to D1654 residues) expressed in bacterial expression system by BROMOScan assay
[11] = Drug uptake in tumor of SCID mouse xenografted with human MDA-MB-231 cells at 50 mg/kg administered via oral gavage measured after 1 hr; assay type: ADME, organism-based, Neoplasm; settings: read-out: Drug uptake
Method in brief: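 Limited PK in SCID mice bearing MDA-MB-231 tumors, 50 mg/kg given by oral gavage. Plasma and tumor tissue drug levels measured at two time points per compound. Values are the mean of two mice/tumors per time point.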

[12] = species: Homo sapiens; test: Selectivity index, ratio of Kd for human CECR2 (P423 to D543 residues) to Kd for human BRD4 bromodomain 1 (N44 to E168 residues)
[13] = biological target: Bromodomain-containing protein 7 (Homo sapiens, UniProt Q9NPI1); test: Binding affinity to human BRD7 (L125 to R254 residues) expressed in bacterial expression system by BROMOScan assay
[14] = species: Homo sapiens; test: Selectivity index, ratio of Kd for human EP300 (A1040 to G1161 residues) to Kd for human BRD2 bromodomain 1 (K71 to N194 residues)
[15] = species: Homo sapiens; test: Selectivity index, ratio of Kd for human EP300 (A1040 to G1161 residues) to Kd for human BRDT bromodomain 2 (K250 to E382 residues)
[16] = system: Mus musculus; test: Cmax in Balb/c mouse at 25 mg/kg, po by LC-MS/MS analysis; assay type: ADME, organism-based; parameters: dose 25 mg/kg, route oral; settings: in vivo; method in brief: as §1
[17] = biological target: Protein polybromo-1 (Homo sapiens, UniProt Q86U86); test: Binding affinity to human PBRM1 bromodomain 2 (S178 to E291 residues) expressed in bacterial expression system by BROMOScan assay
[18] = biological target: Histone acetyltransferase KAT2B (Homo sapiens, UniProt Q92831); test: Binding affinity to human PCAF (G715 to D831 residues) expressed in bacterial expression system by BROMOScan assay
[19] = biological target: Bromodomain-containing protein 9 (Homo sapiens, UniProt Q9H8M2); test: Binding affinity to human BRD9 (R130 to V259 residues) expressed in bacterial expression system by BROMOScan assay
[20] = system: MOLM-13; test: Growth inhibition of human MOLM13 cells after 4 days by WST-8 assay; assay type: functional, cell-based; settings: MOLM-13, 96 h
Method in brief: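 Leukemia cells, used within 3 months of thaw, were seeded at 10 000 cells/well and exposed to serially diluted compound in culture medium for 4 days. WST-8 reagent was added at 10% (v/v) final for 1−3 h, and absorbance was read at 450 nm. Readings were normalized to DMSO-treated cells, and the IC50 was fitted by nonlinear regression.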

[21] = system: Mus musculus; test: Toxicity in SCID mouse xenografted with human RS4:11 cells assessed as change in body weight at 10 to 50 mg/kg administered via oral gavage measured 2 to 3 times per week during compound dosing and measured weekly post treatment; assay type: organism-based; settings: in vivo
Method in brief: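 Xenografts raised by subcutaneous dorsal injection of 5 × 10⁶ cells in 50% Matrigel into SCID mice, one tumor per mouse. Mice randomized to treatment or vehicle groups at about 100 mm3 tumor volume. Compounds given by oral gavage at the indicated dose-schedules, with percentage body-weight change tracked alongside tumor volume (L × W²/2).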

[22] = Plasma concentration in SCID mouse xenografted with human MDA-MB-231 cells at 50 mg/kg administered via oral gavage measured after 6 hrs; assay type: ADME, organism-based
Method in brief: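 SCID mice carrying MDA-MB-231 tumors dosed orally at 50 mg/kg. Plasma drug level determined by LC-MS/MS (positive-ion MRM, C18 column, formic acid/acetonitrile gradient). Value is the mean from two mice per time point.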

[23] = biological target: Bromodomain-containing protein 2 (Homo sapiens, UniProt P25440); test: Binding affinity to human BRD2 bromodomain 2 (E348 to D455 residues) expressed in bacterial expression system by BROMOscan assay
[24] = Half life in Balb/c mouse at 25 mg/kg, po by LC-MS/MS analysis; assay type: ADME, organism-based; settings: in vivo; method in brief: as §1
[25] = species: Homo sapiens; test: Selectivity index, ratio of Kd for human CREBBP (R1081 to G1197 residues) to Kd for human BRDT bromodomain 2 (K250 to E382 residues)
[26] = biological target: Bromodomain-containing protein 8 (Homo sapiens, UniProt Q9H0E9); test: Inhibition of BRD8 bromodomain 2 (unknown origin) by BROMOScan assay
[27] = species: Homo sapiens; test: Selectivity index, ratio of Kd for human EP300 (A1040 to G1161 residues) to Kd for human BRDT bromodomain 1 (N21 to E137 residues)
[28] = AUC in Balb/c mouse at 25 mg/kg, po by LC-MS/MS analysis; assay type: ADME, organism-based; settings: in vivo; method in brief: as §1

Sequence of Bromodomain-containing protein 2 (P25440 whole entry, the tested form may be a part): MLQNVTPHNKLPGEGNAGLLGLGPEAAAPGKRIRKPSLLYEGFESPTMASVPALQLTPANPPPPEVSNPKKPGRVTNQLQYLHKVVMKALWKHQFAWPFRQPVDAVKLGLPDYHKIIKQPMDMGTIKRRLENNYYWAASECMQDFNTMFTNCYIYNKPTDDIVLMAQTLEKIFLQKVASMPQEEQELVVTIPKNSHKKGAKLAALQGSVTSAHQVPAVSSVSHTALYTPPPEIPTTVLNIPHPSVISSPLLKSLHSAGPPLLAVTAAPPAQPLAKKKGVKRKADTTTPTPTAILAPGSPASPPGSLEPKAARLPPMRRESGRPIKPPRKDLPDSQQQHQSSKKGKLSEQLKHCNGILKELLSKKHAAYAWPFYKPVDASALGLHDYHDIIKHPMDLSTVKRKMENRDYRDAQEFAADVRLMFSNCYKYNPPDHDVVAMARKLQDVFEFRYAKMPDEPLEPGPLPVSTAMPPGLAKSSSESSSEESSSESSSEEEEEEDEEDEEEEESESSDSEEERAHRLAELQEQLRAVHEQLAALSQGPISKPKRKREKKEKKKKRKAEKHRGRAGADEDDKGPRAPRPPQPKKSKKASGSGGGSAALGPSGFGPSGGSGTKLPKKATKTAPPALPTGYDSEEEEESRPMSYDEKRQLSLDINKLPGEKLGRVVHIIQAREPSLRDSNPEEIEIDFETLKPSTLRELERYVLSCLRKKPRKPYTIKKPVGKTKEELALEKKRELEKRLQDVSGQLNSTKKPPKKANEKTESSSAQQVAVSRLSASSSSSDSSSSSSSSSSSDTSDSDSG
Sequence of Protein polybromo-1 (Q86U86 whole entry, the tested form may be a part): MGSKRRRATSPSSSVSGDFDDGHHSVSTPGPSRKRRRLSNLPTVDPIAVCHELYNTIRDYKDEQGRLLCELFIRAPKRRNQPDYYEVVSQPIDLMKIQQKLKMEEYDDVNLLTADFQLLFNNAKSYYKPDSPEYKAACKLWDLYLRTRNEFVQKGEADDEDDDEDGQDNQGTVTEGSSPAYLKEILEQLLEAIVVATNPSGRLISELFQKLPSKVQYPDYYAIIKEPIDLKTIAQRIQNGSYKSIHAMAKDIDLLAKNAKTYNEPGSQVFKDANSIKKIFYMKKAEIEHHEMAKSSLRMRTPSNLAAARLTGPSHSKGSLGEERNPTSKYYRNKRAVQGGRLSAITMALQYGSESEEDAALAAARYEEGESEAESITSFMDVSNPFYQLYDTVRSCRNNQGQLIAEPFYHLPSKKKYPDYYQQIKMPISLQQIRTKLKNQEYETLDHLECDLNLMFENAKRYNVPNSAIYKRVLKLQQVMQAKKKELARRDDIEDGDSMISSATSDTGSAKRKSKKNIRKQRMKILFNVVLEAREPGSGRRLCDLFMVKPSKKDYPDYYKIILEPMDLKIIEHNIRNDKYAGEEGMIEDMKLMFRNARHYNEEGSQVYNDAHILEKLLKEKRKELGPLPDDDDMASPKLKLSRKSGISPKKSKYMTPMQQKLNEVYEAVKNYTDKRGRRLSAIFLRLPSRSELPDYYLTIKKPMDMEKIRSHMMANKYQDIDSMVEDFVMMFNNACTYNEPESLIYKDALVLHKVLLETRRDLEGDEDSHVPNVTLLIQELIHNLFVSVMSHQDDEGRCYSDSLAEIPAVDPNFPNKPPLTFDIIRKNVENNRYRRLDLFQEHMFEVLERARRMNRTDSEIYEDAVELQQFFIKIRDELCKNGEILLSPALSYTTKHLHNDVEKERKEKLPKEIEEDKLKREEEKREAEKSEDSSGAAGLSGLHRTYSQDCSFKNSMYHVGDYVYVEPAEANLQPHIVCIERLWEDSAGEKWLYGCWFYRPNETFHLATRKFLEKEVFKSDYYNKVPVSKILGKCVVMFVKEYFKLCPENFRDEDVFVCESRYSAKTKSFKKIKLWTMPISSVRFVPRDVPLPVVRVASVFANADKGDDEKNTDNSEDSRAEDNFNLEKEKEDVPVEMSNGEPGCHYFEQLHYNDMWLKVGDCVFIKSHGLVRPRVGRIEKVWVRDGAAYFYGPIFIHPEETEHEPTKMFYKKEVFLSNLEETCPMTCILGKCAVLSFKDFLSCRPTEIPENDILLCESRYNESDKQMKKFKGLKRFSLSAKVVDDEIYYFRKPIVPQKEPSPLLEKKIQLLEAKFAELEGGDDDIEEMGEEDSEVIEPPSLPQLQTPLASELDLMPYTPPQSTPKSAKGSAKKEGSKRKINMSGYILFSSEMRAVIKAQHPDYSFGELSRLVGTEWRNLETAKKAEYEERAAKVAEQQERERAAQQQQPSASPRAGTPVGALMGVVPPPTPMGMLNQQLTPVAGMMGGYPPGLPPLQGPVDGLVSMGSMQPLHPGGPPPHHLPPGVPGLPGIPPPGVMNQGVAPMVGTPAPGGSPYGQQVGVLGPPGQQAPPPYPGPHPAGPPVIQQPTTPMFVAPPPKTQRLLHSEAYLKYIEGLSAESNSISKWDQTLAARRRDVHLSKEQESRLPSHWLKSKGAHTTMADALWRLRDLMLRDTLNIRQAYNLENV
Sequence of Bromodomain-containing protein 7 (Q9NPI1 whole entry, the tested form may be a part): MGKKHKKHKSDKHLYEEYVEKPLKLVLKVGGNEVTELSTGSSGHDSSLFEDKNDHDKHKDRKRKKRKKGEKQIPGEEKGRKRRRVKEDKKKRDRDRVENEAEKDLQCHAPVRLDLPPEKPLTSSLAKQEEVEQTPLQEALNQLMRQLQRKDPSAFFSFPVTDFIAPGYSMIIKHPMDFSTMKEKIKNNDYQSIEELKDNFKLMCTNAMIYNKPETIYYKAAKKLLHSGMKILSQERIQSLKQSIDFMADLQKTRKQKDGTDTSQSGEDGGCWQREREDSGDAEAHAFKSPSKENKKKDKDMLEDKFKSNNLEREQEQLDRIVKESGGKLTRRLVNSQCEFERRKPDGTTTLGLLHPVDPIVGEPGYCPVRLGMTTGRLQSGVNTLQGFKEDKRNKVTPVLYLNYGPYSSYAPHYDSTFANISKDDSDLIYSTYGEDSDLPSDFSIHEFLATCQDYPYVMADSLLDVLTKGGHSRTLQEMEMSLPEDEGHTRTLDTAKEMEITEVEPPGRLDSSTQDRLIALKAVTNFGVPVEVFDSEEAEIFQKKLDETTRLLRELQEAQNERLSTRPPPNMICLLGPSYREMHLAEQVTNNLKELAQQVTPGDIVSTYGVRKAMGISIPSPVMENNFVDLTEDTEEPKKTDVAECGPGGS
Sequence of E3 ubiquitin-protein ligase TRIM33 (Q9UPN9 whole entry, the tested form may be a part): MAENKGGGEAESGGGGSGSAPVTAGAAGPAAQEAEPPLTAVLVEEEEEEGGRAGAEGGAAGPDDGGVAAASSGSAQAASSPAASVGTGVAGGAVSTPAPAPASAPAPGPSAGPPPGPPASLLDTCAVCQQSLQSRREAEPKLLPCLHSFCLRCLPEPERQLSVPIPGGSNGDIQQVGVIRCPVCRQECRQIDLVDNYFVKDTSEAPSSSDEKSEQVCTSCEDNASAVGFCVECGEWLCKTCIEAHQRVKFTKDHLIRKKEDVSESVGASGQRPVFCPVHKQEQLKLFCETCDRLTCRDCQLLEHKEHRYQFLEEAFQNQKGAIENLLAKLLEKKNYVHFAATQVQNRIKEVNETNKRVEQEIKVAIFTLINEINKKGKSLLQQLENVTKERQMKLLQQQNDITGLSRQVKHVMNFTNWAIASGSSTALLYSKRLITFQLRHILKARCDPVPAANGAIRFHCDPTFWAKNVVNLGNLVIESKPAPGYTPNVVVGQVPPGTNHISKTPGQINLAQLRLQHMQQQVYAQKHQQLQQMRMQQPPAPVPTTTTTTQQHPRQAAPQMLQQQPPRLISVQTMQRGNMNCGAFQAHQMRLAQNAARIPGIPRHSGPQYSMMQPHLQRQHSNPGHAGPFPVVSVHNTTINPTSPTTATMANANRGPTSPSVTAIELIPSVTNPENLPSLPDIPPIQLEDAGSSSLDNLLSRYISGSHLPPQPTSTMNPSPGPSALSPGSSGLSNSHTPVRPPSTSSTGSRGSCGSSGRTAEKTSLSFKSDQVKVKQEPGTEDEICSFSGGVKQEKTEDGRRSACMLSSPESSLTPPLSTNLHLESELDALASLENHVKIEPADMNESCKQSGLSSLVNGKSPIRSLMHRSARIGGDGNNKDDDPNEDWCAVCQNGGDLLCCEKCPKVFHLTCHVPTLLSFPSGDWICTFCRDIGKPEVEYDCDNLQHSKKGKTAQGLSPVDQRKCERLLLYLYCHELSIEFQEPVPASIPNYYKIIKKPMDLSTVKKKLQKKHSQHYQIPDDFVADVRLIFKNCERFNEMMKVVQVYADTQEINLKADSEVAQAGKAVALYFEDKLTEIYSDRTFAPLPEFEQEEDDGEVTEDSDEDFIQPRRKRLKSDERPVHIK
Sequence of Bromodomain-containing protein 9 (Q9H8M2 whole entry, the tested form may be a part): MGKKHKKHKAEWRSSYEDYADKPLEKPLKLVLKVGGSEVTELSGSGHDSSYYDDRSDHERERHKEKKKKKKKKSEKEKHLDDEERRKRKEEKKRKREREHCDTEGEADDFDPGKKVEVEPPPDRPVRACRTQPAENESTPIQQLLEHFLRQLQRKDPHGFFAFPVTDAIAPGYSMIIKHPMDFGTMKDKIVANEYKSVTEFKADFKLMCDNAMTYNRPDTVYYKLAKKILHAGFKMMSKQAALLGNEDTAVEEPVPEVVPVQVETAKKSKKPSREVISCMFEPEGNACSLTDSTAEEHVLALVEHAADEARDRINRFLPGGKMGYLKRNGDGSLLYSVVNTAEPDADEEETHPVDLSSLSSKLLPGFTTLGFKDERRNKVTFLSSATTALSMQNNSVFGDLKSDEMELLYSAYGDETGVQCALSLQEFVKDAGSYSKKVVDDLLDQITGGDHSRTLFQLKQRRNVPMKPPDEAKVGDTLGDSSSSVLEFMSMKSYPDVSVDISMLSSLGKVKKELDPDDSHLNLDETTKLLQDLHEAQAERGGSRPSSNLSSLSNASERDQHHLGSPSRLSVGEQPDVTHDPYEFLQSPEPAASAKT

Kd [1]: > 5 µM | Selectivity Index [2]: > 20 | Vd [3]: 0.83 L/kg | Kd [4]: > 5 µM | Selectivity Index [5]: > 20 | Kd [6]: > 5 µM | Selectivity Index [7]: > 50 | Selectivity Index [8]: > 50 | Selectivity Index [9]: > 50 | Kd [10]: > 5 µM | concentration at 1 h [11]: 7380 ng/g | Selectivity Index [12]: > 50 | Kd [13]: > 5 µM | Selectivity Index [14]: > 50 | Selectivity Index [15]: > 50 | Cmax [16]: 6400 ng/mL | Kd [17]: > 3 µM | Kd [18]: > 5 µM | Kd [19]: > 5 µM | IC50 [20]: 0.007 µM | concentration at 6 h [22]: 7360 ng/mL | Kd [23]: 0.0006 µM | half-life [24]: 1 h | Selectivity Index [25]: > 20 | Kd [26]: > 5 µM | Selectivity Index [27]: > 50 | AUC [28]: 32.2 µM·h
SMILES: COc1cc2c(cc1-c1c(C)noc1C)[nH]c1nc(C)nc(Nc3cc(C4CC4)nn3C)c12
Activity [21]: Non-Toxic
